Data set [1] is described as follows: Clearance in rat microsomes assessed per mg of protein at 0.5 uM. The format is ADME, Liver, Microsome. Conditions: liver microsomes. In general terms: Liver microsomes are vesicles of endoplasmic reticulum, rich in cytochrome P450 enzymes.
Data set [2] concerns the target Phosphatidylinositol 4,5-bisphosphate 3-kinase catalytic subunit alpha isoform (Homo sapiens, UniProt P42336). In words: Inhibition of PI3K alpha.
The target of data set [3] is Serine/threonine-protein kinase pim-1 (Homo sapiens) (UniProt P11309). The data set is described as follows: Inhibition of PIM1 at 10 uM.
Chain of Serine/threonine-protein kinase pim-1 (Homo sapiens) (P11309 whole entry, looked up, canonical isoform): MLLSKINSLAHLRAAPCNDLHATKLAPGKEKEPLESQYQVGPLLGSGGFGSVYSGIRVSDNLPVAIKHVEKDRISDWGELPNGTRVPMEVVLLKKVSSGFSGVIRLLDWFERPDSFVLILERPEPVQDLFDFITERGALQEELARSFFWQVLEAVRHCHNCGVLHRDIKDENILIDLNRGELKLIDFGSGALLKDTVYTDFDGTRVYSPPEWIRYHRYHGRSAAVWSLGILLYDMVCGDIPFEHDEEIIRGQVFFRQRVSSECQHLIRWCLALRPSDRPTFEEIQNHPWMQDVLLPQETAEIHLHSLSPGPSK
In data set [4] the target is Phosphatidylinositol 4,5-bisphosphate 3-kinase catalytic subunit gamma isoform (Homo sapiens, UniProt P48736). The data set is described as follows: Inhibition of PI3K gamma.
Chain of Phosphatidylinositol 4,5-bisphosphate 3-kinase catalytic subunit gamma isoform (P48736 whole entry, canonical isoform): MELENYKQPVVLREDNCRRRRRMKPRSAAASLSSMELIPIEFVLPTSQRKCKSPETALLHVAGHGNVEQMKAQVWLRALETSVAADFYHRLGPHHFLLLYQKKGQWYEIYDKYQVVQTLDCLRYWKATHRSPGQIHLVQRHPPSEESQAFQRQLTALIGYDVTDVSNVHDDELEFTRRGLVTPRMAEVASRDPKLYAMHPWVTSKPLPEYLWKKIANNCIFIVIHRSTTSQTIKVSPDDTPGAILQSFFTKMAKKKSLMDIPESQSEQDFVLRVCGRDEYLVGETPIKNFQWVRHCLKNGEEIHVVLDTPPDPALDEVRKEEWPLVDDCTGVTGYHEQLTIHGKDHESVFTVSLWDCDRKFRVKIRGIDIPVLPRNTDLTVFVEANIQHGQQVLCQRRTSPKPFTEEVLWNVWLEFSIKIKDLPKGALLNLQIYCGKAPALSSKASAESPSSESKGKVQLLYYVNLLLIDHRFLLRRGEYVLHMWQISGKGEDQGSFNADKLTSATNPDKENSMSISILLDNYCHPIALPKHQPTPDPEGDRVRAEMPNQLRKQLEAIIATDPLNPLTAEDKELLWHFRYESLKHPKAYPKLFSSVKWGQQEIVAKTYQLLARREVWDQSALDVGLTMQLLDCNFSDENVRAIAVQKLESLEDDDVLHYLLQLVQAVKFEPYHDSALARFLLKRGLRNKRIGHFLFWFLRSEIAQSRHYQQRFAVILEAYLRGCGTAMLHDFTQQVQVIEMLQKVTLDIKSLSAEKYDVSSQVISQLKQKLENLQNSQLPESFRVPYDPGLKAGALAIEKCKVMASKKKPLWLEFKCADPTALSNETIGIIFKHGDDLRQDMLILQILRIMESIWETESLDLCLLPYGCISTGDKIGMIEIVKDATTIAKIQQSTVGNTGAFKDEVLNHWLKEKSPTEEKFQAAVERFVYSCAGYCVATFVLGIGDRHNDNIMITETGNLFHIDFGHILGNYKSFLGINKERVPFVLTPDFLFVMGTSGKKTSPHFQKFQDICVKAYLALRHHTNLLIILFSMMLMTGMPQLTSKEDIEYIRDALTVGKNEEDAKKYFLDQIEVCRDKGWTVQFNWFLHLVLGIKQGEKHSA
The nature of data set [5]: AUC in Han-Wistar rat at 3 mg/kg, po. The data set is classed as ADME, organism-based. The conditions noted are these: plasma. The arrangement: dose 3 mg/kg, route oral. Summed up:
(§1)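 Male-or-unspecified Han–Wistar rats were given a single oral dose of 3 mg/kg. Plasma Cmax is reported in ng/mL and AUC in ng h/mL.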

The target of data set [6] is T1, Testis-specific serine/threonine-protein kinase 1 (Homo sapiens) (UniProt Q9BXA7).
T1 sequence (whole entry): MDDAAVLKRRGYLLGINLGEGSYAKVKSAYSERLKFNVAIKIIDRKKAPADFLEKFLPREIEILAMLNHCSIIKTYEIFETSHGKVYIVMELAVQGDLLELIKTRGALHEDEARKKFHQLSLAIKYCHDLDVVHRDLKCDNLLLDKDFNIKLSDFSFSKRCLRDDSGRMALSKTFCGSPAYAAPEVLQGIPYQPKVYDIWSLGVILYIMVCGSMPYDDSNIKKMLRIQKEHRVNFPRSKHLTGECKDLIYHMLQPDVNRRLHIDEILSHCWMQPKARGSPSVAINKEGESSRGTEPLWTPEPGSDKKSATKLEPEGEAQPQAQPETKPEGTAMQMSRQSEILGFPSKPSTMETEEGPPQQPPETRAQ
The data set is described as follows: Inhibition of TSSK1 at 10 uM.

For data set [7], the system named is Neutrophil. In words: Inhibition of fMLP-stimulated superoxide production in TNF alpha-primed human neutrophils by spectrophotometry. The format is functional, cell-based. Summed up: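 Human neutrophils were primed with TNFα and stimulated with fMLP, and cellular superoxide production was monitored. Inhibition values are quoted in nM.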
For data set [8], the target named is T2, Serine/threonine-protein kinase mTOR (Homo sapiens, UniProt P42345). In words: Inhibition of mTOR at 10 uM.
A short description of data set [9]: Inhibition of CK1 at 10 uM.
Data set [10] concerns Rattus norvegicus. The data set is described as follows: Inhibition of anti-CD3-induced IL2 release in po dosed Lewis rat blood. The format is functional. In outline:
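Acute T-cell activation was induced by anti-CD3 antibody in male Lewis rats. Compound was given orally, and IL2 released into blood was measured. Percent inhibition of IL-2 was plotted against log dose (mg/kg) to derive ED50. Values are mean ± SEM, n = 8.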

A short description of data set [11]: Inhibition of CaMK2 at 10 uM.
Data set [12] is described as follows: Clearance in human microsomes assessed per mg of protein at 0.5 uM. The format is ADME, Microsome.
The test system of data set [13] is Hepatocyte. The data set is described as follows: Clearance in rat hepatocyte assessed per mg of protein at 2 uM. The data set is classed as ADME, cell-based, Liver. The conditions noted are these: hepatocytes.
The target of data set [14] is Phosphatidylinositol 4,5-bisphosphate 3-kinase catalytic subunit beta isoform (Homo sapiens, UniProt P42338). In words: Inhibition of PI3K beta.
Chain of Phosphatidylinositol 4,5-bisphosphate 3-kinase catalytic subunit beta isoform (P42338 whole entry, canonical isoform): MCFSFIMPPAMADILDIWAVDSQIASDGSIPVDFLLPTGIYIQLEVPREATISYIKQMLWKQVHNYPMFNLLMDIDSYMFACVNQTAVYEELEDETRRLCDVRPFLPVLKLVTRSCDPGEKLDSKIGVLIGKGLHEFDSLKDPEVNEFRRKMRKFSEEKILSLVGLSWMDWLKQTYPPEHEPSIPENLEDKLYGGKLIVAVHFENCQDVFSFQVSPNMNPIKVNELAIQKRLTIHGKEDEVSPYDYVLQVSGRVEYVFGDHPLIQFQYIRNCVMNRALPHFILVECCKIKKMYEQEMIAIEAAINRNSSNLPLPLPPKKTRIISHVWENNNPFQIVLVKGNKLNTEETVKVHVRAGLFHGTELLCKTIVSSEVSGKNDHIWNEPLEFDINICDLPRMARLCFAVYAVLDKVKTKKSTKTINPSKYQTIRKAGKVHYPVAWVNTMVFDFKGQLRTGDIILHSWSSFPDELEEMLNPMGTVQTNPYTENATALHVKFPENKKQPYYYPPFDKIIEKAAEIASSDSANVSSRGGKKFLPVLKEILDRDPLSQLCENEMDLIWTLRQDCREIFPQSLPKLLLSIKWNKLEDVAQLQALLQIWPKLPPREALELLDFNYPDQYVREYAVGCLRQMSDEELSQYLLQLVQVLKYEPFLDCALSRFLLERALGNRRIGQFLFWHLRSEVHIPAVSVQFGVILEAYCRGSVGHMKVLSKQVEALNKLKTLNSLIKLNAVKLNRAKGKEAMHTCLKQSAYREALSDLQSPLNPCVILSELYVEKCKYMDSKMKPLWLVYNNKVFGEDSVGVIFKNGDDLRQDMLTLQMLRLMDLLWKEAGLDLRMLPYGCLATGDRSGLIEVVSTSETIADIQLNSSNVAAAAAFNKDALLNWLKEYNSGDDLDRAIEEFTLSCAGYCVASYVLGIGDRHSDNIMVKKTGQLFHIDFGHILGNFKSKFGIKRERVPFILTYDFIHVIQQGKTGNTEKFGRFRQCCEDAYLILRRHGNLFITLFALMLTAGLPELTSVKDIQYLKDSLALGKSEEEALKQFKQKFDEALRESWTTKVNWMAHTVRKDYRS
The nature of data set [15]: Cmax in Han-Wistar rat at 3 mg/kg, po. The data set is classed as ADME, organism-based. Conditions: in vivo. The arrangement: dose 3 mg/kg, route oral. Summed up: as §1
In data set [16] the target is T2, Serine/threonine-protein kinase mTOR. The data set is described as follows: Inhibition of mTOR.
The target in data set [17] is T3, Phosphatidylinositol 4,5-bisphosphate 3-kinase catalytic subunit delta isoform (Homo sapiens, UniProt O00329).
T3 sequence (O00329 whole entry): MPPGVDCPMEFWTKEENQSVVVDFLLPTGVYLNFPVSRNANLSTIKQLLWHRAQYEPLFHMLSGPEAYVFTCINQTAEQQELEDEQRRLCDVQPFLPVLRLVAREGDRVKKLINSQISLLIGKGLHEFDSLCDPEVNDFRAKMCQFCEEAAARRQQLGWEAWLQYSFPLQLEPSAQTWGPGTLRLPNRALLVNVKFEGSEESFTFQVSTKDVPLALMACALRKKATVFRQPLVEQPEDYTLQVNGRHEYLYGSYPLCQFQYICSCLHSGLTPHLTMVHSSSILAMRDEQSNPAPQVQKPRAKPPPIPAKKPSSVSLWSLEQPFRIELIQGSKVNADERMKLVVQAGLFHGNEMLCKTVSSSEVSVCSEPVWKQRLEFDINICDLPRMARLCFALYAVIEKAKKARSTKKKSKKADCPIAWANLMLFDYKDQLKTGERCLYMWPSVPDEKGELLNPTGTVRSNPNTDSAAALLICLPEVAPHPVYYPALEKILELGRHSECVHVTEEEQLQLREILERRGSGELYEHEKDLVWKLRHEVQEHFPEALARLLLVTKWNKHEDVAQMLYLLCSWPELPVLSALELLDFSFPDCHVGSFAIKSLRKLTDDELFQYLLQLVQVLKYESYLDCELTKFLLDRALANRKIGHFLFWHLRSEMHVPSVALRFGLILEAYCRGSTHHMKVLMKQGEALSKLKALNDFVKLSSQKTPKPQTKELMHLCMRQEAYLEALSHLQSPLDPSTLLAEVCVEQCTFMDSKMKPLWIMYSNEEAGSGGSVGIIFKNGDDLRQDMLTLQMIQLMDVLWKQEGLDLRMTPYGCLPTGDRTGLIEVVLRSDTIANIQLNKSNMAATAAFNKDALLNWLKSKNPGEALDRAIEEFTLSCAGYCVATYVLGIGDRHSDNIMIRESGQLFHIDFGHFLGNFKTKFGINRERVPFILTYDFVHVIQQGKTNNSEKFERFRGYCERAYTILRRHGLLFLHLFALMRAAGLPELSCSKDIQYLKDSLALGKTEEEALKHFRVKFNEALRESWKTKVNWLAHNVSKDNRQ
The data set is described as follows: Inhibition of PI3K delta.

Data set [18] is described as follows: Clearance in Han-Wistar rat at 1 mg/kg, iv. The format is ADME, organism-based. The arrangement: dose 1 mg/kg, route intravenous. The conditions noted are these: in vivo. Summed up:
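Han–Wistar rats were dosed intravenously at 1 mg/kg. Clearance is reported in mL/min/kg.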

Data set [19] addresses Mitogen-activated protein kinase 14 (Homo sapiens) (UniProt Q16539). In words: Inhibition of SAPK2a at 10 uM.
A short description of data set [20]: Oral bioavailability in Han-Wistar rat at 3 mg/kg. The data set is classed as ADME, organism-based. Conditions: in vivo.

As a reminder, the microsomal CLint is the capacity of the preparation to metabolise the compound, expressed as a volume cleared per time. A low value points to slow turnover. In general, IC50 refers to the concentration at which inhibition is half-maximal. Higher therefore signals a need for much substance. A word on the inhibition: it is the relative decrease from the control value, in per cent. As usually defined, the AUC is concentration integrated over time. Low values mean low exposure, high ones high exposure. One may read the ED50 as the dose at which the effect has come halfway, by size or by number of responders. Lower therefore signals greater potency. By Cmax is commonly meant the highest concentration seen after dosing. The term bioavailability denotes dose-corrected exposure relative to a reference, in per cent. A higher bioavailability goes with much systemic uptake.

Active and inactive are the calls of the source. No cut-off for these calls is given here. Bounds are passed on as bounds.

Chain of Mitogen-activated protein kinase 14 (Homo sapiens) (Q16539 whole entry): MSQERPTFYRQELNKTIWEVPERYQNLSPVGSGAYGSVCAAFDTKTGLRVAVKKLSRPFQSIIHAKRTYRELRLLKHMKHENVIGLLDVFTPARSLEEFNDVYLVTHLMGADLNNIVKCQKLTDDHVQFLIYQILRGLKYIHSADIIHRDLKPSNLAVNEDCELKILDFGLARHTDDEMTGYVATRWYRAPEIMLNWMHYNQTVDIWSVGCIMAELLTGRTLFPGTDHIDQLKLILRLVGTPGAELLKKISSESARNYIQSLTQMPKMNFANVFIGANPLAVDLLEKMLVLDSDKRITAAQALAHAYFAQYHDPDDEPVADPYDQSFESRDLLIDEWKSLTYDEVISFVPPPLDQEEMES
Chain of Phosphatidylinositol 4,5-bisphosphate 3-kinase catalytic subunit alpha isoform (P42336 whole entry, canonical isoform): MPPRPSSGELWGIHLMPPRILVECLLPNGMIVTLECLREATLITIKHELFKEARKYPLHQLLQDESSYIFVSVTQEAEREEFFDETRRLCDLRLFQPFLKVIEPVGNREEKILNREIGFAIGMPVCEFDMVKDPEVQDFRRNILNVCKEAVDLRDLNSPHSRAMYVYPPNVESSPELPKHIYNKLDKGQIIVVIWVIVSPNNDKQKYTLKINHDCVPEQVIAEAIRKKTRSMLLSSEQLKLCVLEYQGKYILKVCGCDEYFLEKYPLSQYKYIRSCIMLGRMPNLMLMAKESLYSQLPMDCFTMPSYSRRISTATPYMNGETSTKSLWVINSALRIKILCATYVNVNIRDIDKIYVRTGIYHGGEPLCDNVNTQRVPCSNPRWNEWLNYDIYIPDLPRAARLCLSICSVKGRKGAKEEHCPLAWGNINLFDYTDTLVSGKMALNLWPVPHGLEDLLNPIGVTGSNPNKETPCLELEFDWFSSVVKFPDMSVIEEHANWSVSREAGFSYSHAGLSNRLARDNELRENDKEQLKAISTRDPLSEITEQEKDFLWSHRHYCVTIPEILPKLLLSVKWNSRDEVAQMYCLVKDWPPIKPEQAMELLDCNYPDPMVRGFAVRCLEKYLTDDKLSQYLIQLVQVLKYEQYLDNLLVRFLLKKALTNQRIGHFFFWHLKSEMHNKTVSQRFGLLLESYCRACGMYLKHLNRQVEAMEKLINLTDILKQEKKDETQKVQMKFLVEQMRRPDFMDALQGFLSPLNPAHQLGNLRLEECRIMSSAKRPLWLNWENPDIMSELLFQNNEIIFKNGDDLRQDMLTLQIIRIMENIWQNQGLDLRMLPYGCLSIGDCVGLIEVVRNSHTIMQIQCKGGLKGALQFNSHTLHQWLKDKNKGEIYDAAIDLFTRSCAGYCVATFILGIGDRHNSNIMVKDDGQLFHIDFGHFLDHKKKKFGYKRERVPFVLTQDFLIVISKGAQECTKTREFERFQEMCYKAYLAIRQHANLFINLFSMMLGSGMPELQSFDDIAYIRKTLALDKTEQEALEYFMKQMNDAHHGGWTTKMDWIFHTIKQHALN

Take `Cc1ccc(-c2ccc3c(c2)N(c2nc4c(s2)C(=O)NC(C)(C)C4)CCO3)cn1`: the microsomal CLint at 0.5 µM amounted to 17 µL/min/mg in data set [1] and 25 µL/min/mg in [12]. For the same compound, the IC50 was 116 nM in [2]; 28 nM in data set [4]; 57 nM in [7]; 452 nM in data set [14]; over 15 µM in data set [16]; 21 nM in data set [17]. For the same compound, the inhibition in [3], in data set [6], in [9] and in [11] was over 80% each time. The same compound gave an AUC in data set [5] of 2880 ng·h/mL. In data set [8], the result was inactive. Besides, the ED50 in data set [10] was 15 mg/kg. Further, the CL in [13] is 7 µL/min/mg. Also, the Cmax in [15] came to 649 ng/mL.

Turning to `Cn1cc(-c2ccc3c(c2)N(c2nc4c(s2)C(=O)NC(C)(C)C4)CCO3)cn1`, the clearance in data set [18] was found to be 7 mL/min/kg; in [13] it was 0 µL/min/mg. Also, the inhibition in data set [3] and in [19] was over 50% in each case. In addition, the AUC in data set [5] was found to be 6160 ng·h/mL. Moreover, in [10], the 50% effective dose (ED50) was 25 mg/kg. The Cmax in [15] was determined as 1220 ng/mL. In [20], the bioavailability was found to be 97%.

These data come from ChEMBL document CHEMBL1155924, “Achieving multi-isoform PI3K inhibition in a series of substituted 3,4-dihydro-2H-benzo[1,4]oxazines” (Bioorg Med Chem Lett, 2008).
